Tests used:
Plasmodium falciparum [1] = assay: Antimicrobial activity against chloroquine-resistant Plasmodium falciparum Dd2 assessed as growth inhibition after 3 days by HRP2-based ELISA; type: functional; details: Dd2, 72 h
Summary of the method: (§1)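 Parasite growth followed by ELISA for P. falciparum histidine-rich protein 2; values are the mean of two duplicate determinations.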

Plasmodium falciparum [2] = assay: Antimicrobial activity against chloroquine-sensitive Plasmodium falciparum 3D7 assessed as growth inhibition after 3 days by HRP2-based ELISA; type: functional, organism-based; details: 3D7, 72 h; summary of the method: as §1
Plasmodium falciparum [3] = assay: Antimicrobial activity against multidrug-resistant Plasmodium falciparum FCR3 assessed as growth inhibition after 3 days by HRP2-based ELISA; type: functional, organism-based; details: FCR3, 72 h; summary of the method: as §1
[4] = Inhibition of Plasmodium falciparum IspC using 1-deoxy-D-xylulose 5-phosphate as substrate by photometric analysis
Summary of the method: (§2)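 Photometric enzyme assay run per an earlier method. IC50 was fitted by nonlinear regression from eight or more data points. Generally two or three independent determinations were made.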

[5] = molecular target: T1, 1-deoxy-D-xylulose 5-phosphate reductoisomerase (Escherichia coli K-12, UniProt P45568); assay: Inhibition of Escherichia coli M15 recombinant IspC using 1-deoxy-D-xylulose 5-phosphate as substrate by photometric analysis; summary of the method: as §2
T1 sequence (P45568 whole entry): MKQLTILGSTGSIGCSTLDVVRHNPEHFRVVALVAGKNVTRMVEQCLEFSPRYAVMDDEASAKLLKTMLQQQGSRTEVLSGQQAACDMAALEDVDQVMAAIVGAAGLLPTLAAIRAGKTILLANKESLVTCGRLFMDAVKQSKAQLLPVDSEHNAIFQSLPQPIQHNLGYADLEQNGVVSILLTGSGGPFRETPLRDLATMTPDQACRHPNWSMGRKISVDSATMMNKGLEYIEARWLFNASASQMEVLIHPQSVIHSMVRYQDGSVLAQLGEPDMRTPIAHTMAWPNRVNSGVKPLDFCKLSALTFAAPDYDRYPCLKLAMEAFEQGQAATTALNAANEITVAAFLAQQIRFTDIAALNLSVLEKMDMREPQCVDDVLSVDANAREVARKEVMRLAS

[6] = molecular target: T2, 1-deoxy-D-xylulose 5-phosphate reductoisomerase (Mycobacterium tuberculosis, UniProt P9WNS1); assay: Inhibition of Mycobacterium tuberculosis IspC using 1-deoxy-D-xylulose 5-phosphate as substrate by photometric analysis
T2 sequence (P9WNS1 whole entry): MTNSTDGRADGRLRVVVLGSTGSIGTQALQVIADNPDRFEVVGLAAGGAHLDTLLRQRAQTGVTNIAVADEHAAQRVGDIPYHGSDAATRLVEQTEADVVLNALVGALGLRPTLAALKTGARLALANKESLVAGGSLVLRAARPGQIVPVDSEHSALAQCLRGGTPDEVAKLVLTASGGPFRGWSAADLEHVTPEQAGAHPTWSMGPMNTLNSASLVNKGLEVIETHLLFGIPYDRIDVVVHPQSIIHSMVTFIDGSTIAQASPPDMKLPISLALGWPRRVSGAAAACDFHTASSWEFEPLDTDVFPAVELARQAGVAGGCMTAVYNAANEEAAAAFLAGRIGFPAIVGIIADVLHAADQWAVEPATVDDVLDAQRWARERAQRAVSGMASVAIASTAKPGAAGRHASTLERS

Structure (SMILES)	IC50 (Plasmodium falciparum [1])	IC50 (Plasmodium falciparum [2])	IC50 (Plasmodium falciparum [3])	IC50 [4]	IC50 [5]	IC50 [6]
Cc1ccc(C(CCC(=O)N(C)O)P(=O)(O)O)cc1 (stereo unspecified)	0.25 µM	0.21 µM	0.38 µM	0.01 µM	0.29 µM	–
COc1ccc(C(CCC(=O)N(C)O)P(=O)(O)O)cc1 (stereo unspecified)	0.3 µM	0.1 µM	0.57 µM	0.02 µM	0.07 µM	2 µM
Cc1ccc(C(CCC(=O)NO)P(=O)(O)O)cc1 (stereo unspecified)	2.8 µM	2.6 µM	–	0.19 µM	0.7 µM	11 µM
COc1ccc(C(CCC(=O)NO)P(=O)(O)O)cc1 (stereo unspecified)	3.6 µM	1.7 µM	–	0.08 µM	0.14 µM	15 µM
COc1ccc(C(CCC(=O)N(C)O)P(=O)(O)O)cc1OC (stereo unspecified)	1.2 µM	0.29 µM	–	0.06 µM	0.32 µM	29 µM
COc1ccc(C(CCC(=O)NO)P(=O)(O)O)cc1OC (stereo unspecified)	8.1 µM	6.8 µM	–	0.13 µM	1.5 µM	163 µM
COc1ccc(C(OCC(=O)N(C)O)P(=O)(O)O)cc1 (stereo unspecified)	1.1 µM	0.31 µM	0.41 µM	0.05 µM	0.45 µM	2.8 µM
COc1ccc(C(OCC(=O)NO)P(=O)(O)O)cc1 (stereo unspecified)	–	> 50 µM	–	2.2 µM	17 µM	352 µM
CN(O)C(=O)CCCC(c1ccccc1)P(=O)(O)O (stereo unspecified)	–	> 50 µM	–	2.1 µM	4.3 µM	429 µM
CN(O)C(=O)CCC(NC(=O)c1ccccc1)P(=O)(O)O (stereo unspecified)	–	> 50 µM	–	9.1 µM	11 µM	238 µM
O=C(CCC(NC(=O)c1ccccc1)P(=O)(O)O)NO (stereo unspecified)	–	> 50 µM	–	> 1000 µM	741 µM	> 1000 µM
O=C(CCC(c1ccccc1)P(=O)(O)O)Nc1ccccc1O (stereo unspecified)	–	> 50 µM	–	> 300 µM	> 500 µM	> 500 µM
O=P(O)(O)CCC(c1cccc2ccccc12)P(=O)(O)O (stereo unspecified)	–	> 50 µM	–	> 300 µM	> 500 µM	> 500 µM
